We go through 3 molecules from ChEMBL document CHEMBL2010709, “Pinophilins A and B, inhibitors of mammalian A-, B-, and Y-family DNA polymerases and human cancer cell proliferation” (J Nat Prod, 2012).

The source made the active and inactive calls. The rule behind the calls is not given here.

Series [1] has as its system Brassica oleracea var. botrytis. Nature of the series: Inhibition of cauliflower DNA polymerase alpha assessed as inhibition of incorporation of dTTP into activated DNA primer after 60 mins.
Series [2] in a line: Inhibition of rice cv. Nipponbare recombinant C-terminal-His6-tagged DNA polymerase lambda expressed in Escherichia coli assessed as inhibition of incorporation of dTTP into poly(dA)/oligo(dT)18 after 60 mins. Further details: species or system Oryza sativa. The essentials: (§1)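 Compound in DMSO was sonicated for 30 s, then held with enzyme (0.05 units final) at 0 °C for 10 min in 50 mM Tris-HCl pH 7.5, 1 mM DTT, 50% glycerol, 0.1 mM EDTA. The mixture was added to the standard reaction mix with poly(dA)/oligo(dT)18 (A/T = 2/1) and dTTP, 37 °C, 60 min. Activity was relative to no-inhibitor control; mean ± SE, three independent experiments.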

In series [3] the target is Human immunodeficiency virus type 1 reverse transcriptase (Human immunodeficiency virus 1, UniProt Q72547). Nature of the series: Inhibition of HIV-1 reverse transcriptase assessed as inhibition of incorporation of dTTP into poly(rA)/oligo(dT)18 after 60 mins. The essentials:
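Enzyme (0.05 units) was preincubated with compound in DMSO at 0 °C for 10 min in Tris-HCl pH 7.5/DTT/glycerol/EDTA buffer, then reacted at 37 °C for 60 min. Substrates were poly(rA)/oligo(dT)18 (A/T = 2/1) plus dTTP for HIV-1 RT, and oligo(dT)18 (3′-OH) primer plus dTTP for calf thymus TdT. Activity was relative to uninhibited control; mean ± SE of three experiments.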

Series [4] can be described thus: Inhibition of human His6-tagged DNA polymerase gamma expressed using baculovirus assessed as inhibition of incorporation of dTTP into poly(dA)/oligo(dT)18 after 60 mins. The essentials:
as §1

A further series has as its system BALL-1. Briefly: Cell cycle arrest in human BALL-1 cells assessed as accumulation at S-phase at GI50 by tritiated thymidine incorporation assay. Type of series: functional, cell-based. A general note: Incorporation of labelled thymidine or its analogues reports DNA synthesis.
A short description of series [5]: Inhibition of cauliflower DNA polymerase alpha assessed as inhibition of incorporation of dTTP into poly(dA)/oligo(dT)18 after 60 mins. Further details: species or system Brassica oleracea var. botrytis. The method in brief: as §1
The next series deals with Polynucleotide kinase (Enterobacteria phage T4, UniProt P06855). Briefly: Inhibition of T4 arnN8l pseT 1 polynucleotide kinase assessed as inhibition of Salmon sperm DNA phosphorylation using [gamma32P]ATP by liquid scintillation counting. Also on record: species or system Tequatrovirus T4.
Series [6] relates to HCT-116. Nature of the series: Cell cycle arrest in human HCT116 cells assessed as accumulation at S-phase at GI50 by tritiated thymidine incorporation assay. Type of series: functional, cell-based.
A short description of series [7]: Inhibition of calf DNA primase of polymerase alpha. Also on record: species or system Bos taurus.
The next series concerns Thermus aquaticus. Nature of the series: Inhibition of Thermus aquaticus DNA polymerase assessed as inhibition of incorporation of dTTP into activated DNA primer after 60 mins.
A further series deals with T1, DNA polymerase iota (Mus musculus, UniProt Q6R3M4).
T1 sequence (Q6R3M4 whole entry): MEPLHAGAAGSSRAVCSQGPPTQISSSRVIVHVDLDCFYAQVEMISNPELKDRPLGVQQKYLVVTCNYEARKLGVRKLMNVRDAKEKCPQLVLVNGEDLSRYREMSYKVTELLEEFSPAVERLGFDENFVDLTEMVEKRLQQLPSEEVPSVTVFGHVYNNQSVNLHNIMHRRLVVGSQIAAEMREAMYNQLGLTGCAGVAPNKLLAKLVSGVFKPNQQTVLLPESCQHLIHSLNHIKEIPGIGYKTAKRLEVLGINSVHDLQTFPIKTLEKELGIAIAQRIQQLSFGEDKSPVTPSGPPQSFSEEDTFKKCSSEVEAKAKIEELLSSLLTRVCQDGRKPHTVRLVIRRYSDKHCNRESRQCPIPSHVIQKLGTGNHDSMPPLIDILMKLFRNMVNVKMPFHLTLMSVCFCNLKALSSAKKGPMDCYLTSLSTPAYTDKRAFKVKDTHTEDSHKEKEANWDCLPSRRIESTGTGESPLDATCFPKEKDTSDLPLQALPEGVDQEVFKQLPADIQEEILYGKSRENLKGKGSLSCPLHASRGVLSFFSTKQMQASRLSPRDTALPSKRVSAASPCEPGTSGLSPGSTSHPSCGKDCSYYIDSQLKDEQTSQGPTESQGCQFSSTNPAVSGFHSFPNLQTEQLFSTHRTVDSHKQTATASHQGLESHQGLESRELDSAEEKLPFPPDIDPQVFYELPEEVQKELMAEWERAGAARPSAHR
Briefly: Inhibition of mouse recombinant C-terminal-His6-tagged DNA polymerase iota assessed as inhibition of incorporation of dTTP into poly(dA)/oligo(dT)18 after 60 mins. The essentials: as §1

The target in series [8] is DNA polymerase eta (Homo sapiens) (UniProt Q9Y253). Briefly: Inhibition of C-terminal-His6-tagged human pol eta expressed in Escherichia coli assessed as inhibition of incorporation of dTTP into poly(dA)/oligo(dT)18 after 60 mins.
In series [9] the test system is HCT-116. Nature of the series: Growth inhibition of against human HCT116 cells after 24 hrs by WST-1 assay. The series is classed as functional. To be noted: HCT-116, 24 h. The essentials:
(§2)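 Cancer cells were grown in McCoy's 5A with 10% FBS and penicillin/streptomycin, 37 °C, 5% CO2. Cells were seeded at 1 × 10^4 per well, cultured 12 h, then given compound (10 mM DMSO stock diluted in medium, 0.5% DMSO) for 24 h. WST-1 was added for 4 h and absorbance read at 450/630 nm. GI50 given as mean ± SE, five independent experiments.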
On the technique in general: Tetrazolium dyes change colour on reduction, which living cells bring about.

For the next series, the system named is Oryza sativa. Briefly: Inhibition of rice cv. Nipponbare recombinant C-terminal-His6-tagged DNA polymerase lambda expressed in Escherichia coli assessed as inhibition of incorporation of dTTP into activated DNA primer after 60 mins.
A short description of series [10]: Growth inhibition of HDF cells after 72 hrs by WST-1 assay. The series is classed as cell-based. The settings on record: human. The method in brief:
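Normal cells (HDF, HUVEC) were grown in Eagle's MEM with 4.5 g/L glucose, 10% FCS, 5 mM L-glutamine and penicillin/streptomycin, 37 °C, 5% CO2. Cells were seeded at 1 × 10^4 per well, cultured 12 h, then exposed to compound (0.5% DMSO final) for 72 h. Viability was read by WST-1 at 450/630 nm. GI50 given as mean ± SE of five experiments.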

Series [11] in a line: Inhibition of T7 RNA polymerase assessed as inhibition of incorporation of [3H]UTP after 30 mins by liquid scintillation counting. Further details: species or system Escherichia phage T7.
A short description of series [12]: Inhibition of Thermus aquaticus DNA polymerase assessed as inhibition of incorporation of dTTP into poly(dA)/oligo(dT)18 after 60 mins at 74 degC. The essentials: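 Taq pol (0.05 units) was preincubated with compound (DMSO, sonicated) at 0 °C for 10 min, then reacted with poly(dA)/oligo(dT)18 (A/T = 2/1) and dTTP at 74 °C for 60 min. Activity was expressed relative to no-inhibitor control; mean ± SE, three independent experiments.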

A further series concerns A549. Nature of the series: Growth inhibition of human A549 cells after 24 hrs by WST-1 assay. Type of series: functional. To be noted: A549, 24 h. The essentials:
as §2

In series [13] the target is Inosine-5'-monophosphate dehydrogenase 2 (Mus musculus, UniProt P24547). Nature of the series: Inhibition of mouse IMP dehydrogenase 2.

One may read the IC50 as the concentration that inhibits the measured activity by half. The GI50 is the concentration that inhibits growth by half. A higher GI50 goes with less potent growth inhibition.

Sequence of Polynucleotide kinase (P06855 whole entry, looked up): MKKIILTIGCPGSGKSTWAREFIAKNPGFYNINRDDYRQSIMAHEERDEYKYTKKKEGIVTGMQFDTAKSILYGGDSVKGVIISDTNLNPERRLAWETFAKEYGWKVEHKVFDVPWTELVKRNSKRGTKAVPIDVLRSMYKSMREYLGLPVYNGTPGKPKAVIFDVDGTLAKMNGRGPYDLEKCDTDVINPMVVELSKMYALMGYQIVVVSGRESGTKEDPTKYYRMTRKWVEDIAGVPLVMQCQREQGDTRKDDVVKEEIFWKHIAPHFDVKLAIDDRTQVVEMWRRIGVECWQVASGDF
Sequence of Inosine-5'-monophosphate dehydrogenase 2 (P24547 whole entry): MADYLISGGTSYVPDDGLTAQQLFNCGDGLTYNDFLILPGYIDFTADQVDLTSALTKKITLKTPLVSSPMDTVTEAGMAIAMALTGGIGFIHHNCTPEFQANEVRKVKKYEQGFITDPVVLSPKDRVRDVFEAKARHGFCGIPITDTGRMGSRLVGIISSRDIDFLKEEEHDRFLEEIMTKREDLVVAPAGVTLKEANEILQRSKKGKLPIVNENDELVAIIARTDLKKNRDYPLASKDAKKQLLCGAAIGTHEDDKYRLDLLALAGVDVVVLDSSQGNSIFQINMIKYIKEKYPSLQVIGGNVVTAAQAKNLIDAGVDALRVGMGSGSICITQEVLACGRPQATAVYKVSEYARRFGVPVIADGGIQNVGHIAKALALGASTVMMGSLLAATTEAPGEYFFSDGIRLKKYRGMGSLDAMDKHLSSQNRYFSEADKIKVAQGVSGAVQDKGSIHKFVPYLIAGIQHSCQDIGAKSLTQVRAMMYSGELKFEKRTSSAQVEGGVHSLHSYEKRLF
Sequence of DNA polymerase eta (Homo sapiens) (Q9Y253 whole entry, looked up): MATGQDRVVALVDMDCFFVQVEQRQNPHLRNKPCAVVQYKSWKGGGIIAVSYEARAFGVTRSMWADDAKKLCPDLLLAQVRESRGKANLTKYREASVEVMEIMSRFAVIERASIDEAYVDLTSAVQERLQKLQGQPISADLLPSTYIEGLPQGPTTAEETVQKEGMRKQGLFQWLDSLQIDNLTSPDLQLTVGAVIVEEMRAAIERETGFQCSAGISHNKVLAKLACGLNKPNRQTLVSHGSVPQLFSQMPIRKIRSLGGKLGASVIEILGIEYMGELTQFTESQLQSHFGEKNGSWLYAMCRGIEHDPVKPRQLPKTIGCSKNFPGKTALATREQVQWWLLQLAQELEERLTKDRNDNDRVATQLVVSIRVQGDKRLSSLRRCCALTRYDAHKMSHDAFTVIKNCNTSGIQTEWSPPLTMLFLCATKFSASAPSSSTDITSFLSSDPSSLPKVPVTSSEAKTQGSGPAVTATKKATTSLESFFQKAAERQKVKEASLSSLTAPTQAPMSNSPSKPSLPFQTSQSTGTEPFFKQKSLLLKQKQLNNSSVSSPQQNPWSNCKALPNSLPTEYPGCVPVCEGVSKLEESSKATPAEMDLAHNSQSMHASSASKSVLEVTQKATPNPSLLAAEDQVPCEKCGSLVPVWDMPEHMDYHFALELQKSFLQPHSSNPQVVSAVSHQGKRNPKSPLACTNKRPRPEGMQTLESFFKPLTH

`Cc1cc(O)cc(O)c1C(=O)O[C@H]1[C@@H]2COC(/C=C/CO)=CC2=CC(=O)[C@@]1(C)O` [PINOPHILIN B]: the inhibition result (in series [1]; with Thermus aquaticus; in the series with Oryza sativa) was “inactive” throughout. Also, the IC50 in series [2] was over 200 µM; in series [3] it was over 200 µM; in series [4] it was 93.7 µM; in series [5], over 200 µM; on Polynucleotide kinase it was over 200 µM; in series [7] it was over 200 µM. The IC50 at DNA polymerase iota was 91 µM; in series [8] it was 92.1 µM; in series [11] it was over 200 µM; in series [12], over 200 µM; in [13], over 200 µM. Besides, the result with BALL-1 and with HCT-116 [6] was Active. For the same molecule, the results for the GI50 with HCT-116 [9] and with A549 were 92.5 µM and 93.1 µM, respectively. Moreover, the GI50 at 72 h in [10] is over 200 µM.
As for `C/C=C/C1=CC2=CC(=O)[C@@](C)(O)[C@@H](OC(=O)c3c(C)cc(O)cc3O)[C@@H]2CO1`, the inhibition entry (in series [1]; with Thermus aquaticus; with Oryza sativa) was “inactive” each time. The IC50 was over 200 µM in [2]; over 200 µM in series [3]; 67.3 µM in [4]; over 200 µM in [5]; over 200 µM on Polynucleotide kinase; over 200 µM in series [7]. The half-maximal inhibitory concentration (IC50) is 63.8 µM at DNA polymerase iota; 63.1 µM in [8]; over 200 µM in series [11]; over 200 µM in series [12]; over 200 µM in series [13]. The result in the series with BALL-1 and in the series on HCT-116 [6] was Active. For the same molecule, the GI50 in the series with HCT-116 [9] worked out at 64.6 µM; in the series on A549 it was 65.7 µM. In series [10], this molecule returned a GI50 at 72 h of over 200 µM.
On to `C/C=C/C1=CC2=CC(=O)[C@@](C)(OC(=O)c3c(C)cc(O)cc3O)[C@@H](O)[C@@H]2CO1` [PINOPHILIN A], for which the inhibition result (in series [1]; in the series on Thermus aquaticus; with Oryza sativa) was “inactive” throughout. The IC50 in series [2] was over 200 µM; in series [3], over 200 µM; in series [4] it was 55.6 µM; in series [5], over 200 µM; at Polynucleotide kinase, over 200 µM; in series [7], over 200 µM. The IC50 at DNA polymerase iota was 50.2 µM; in series [8] it was 50.9 µM; in [11], over 200 µM; in [12] it was over 200 µM; in series [13], over 200 µM. The result with BALL-1 and in the series with HCT-116 [6] was Active. The GI50 with HCT-116 [9] was 51.3 µM; with A549, 52.5 µM. Moreover, in [10], the GI50 at 72 h is over 200 µM.
